Reference: paper PMC7439260 (ACS Omega, 2020)
pIC50: −log10 of the molar value. Where a name gives a salt, the structure may show the parent alone. Where a SMILES comes first, the peptide text is derived from it. [ ]: non-standard residue; d: D form. Hyp = O=C(O)[C@@H]1C[C@@H](O)CN1

Experiments:
bleeding time = assay: Tail bleeding assay; format: in vivo, ICR mice; conditions: mice, n = 10; for Effect on bleeding time (BT) (in words): doses of 300 and 400 μmol/kg b.w. oral; for Bleeding time (BT): 100 μmol/kg b.w. oral, tail cut 3 mm, saline 37 °C, maximum 900 s
thymus and spleen = assay: Thymus index and spleen index; format: in vivo, ICR mice; conditions: oral administration at doses of 300 or 450 μmol/kg b.w.; mice
How it was run: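 The same orally dosed ICR mice (300 or 450 μmol/kg b.w. peptide, saline vehicle) were weighed and sacrificed after the tail-bleeding test. Thymus and spleen were excised, washed in PBS, blotted and weighed. Indices were computed as organ weight / body weight (mg/g). Gross appearance of the organs was checked for atrophy, hyperplasia or swelling.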

[1] = test system: human platelet aggregation; conditions: at 1 mg/mL; cited from earlier work
[2] = test system: platelet aggregation induced by ADP; assay: Inhibition of ADP-induced platelet aggregation in vitro; format: cell-based, rat; conditions: data not shown
How it was run: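 Rat aortic blood was anticoagulated with sodium citrate (1:9, v/v) and spun at 50 × g for 10 min to give PRP. A further 750 × g, 10 min spin gave PPP, used to dilute PRP to 2–3 × 10^8. PRP was preincubated with buffer or peptide for 5 min at 37 °C, then ADP (0.1 mM) was added. Aggregation at 5 min was read on an aggregometer. Inhibition % was calculated versus the buffer control, and IC50 was derived by curve fitting.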

[3] = test system: platelet aggregation induced by ADP; conditions: read-out: IC50 of antiplatelet activity induced by ADP; cited from earlier work

With `O=C(O)CC[C@H](NC(=O)CNC(=O)[C@@H]1C[C@@H](O)CN1)C(=O)N[C@@H](Cc1ccccc1)C(=O)NCC(=O)O` [OGEFG, Hyp-Gly-Glu-Phe-Gly] (H-[Hyp]GEFG-OH) the “Effect on bleeding time (BT) (in words)” value (bleeding time) was “no significant increase in BT” and the “Acute toxicological effects (in words)” value (thymus and spleen) was “no acute toxicological effects”.

For `COC(=O)[C@H](c1ccccc1Cl)N1CCc2sccc2C1` [clopidogrel, clopidogrel hydrogen sulfate, reference compound], the “Bleeding time (BT)” value (bleeding time) was > 15 min.

In the case of LTFPRIVFVLG, the “Inhibition of platelet aggregation” value [1] is given as 76.69%.

In the case of VFPQ, the “Activity against ADP-induced platelet aggregation (in words)” value [2] was “poor activities”.

With `CC(=O)Oc1ccccc1C(=O)O` [aspirin, Aspirin, reference compound] the “Bleeding time (BT)” value (bleeding time) was 5.345 min.

For `N[C@@H](CC(=O)O)C(=O)N[C@@H](CCC(=O)O)C(=O)NCC(=O)N1CCC[C@H]1C(=O)O` [DEGP, Asp-Glu-Gly-Pro] (H-DEGP-OH), the “Effect on bleeding time (BT) (in words)” value (bleeding time) was “no significant increase in BT” and the “Acute toxicological effects (in words)” value (thymus and spleen) was “no acute toxicological effects”.

In the case of SSGE, the pIC50 [3] is listed as 3.32.
